For orientation: EC50 means the concentration needed to bring the measured effect to its halfway point.

Data on two molecules can be found in ChEMBL document CHEMBL4616588, “High content phenotypic screening identifies serotonin receptor modulators with selective activity upon breast cancer cell cycle and cytokine signaling pathways” (Bioorg Med Chem, 2020).

Activity calls are given as the source filed them. No cut-off for these calls is given here.

Assay [1] concerns T47D. As to the kind of experiment: Induction of morphological changes in human T47D cells at 10 uM incubated for 48 hrs by Hoechst 33342, SYTO14, Phalloidin-594, Wheat germ agglutinin-594, Concavalin-488, MitoTracker DeepRed staining based wide field fluorescent microscopic method. It counts as functional, cell-based. The procedure, abridged: (§1)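 Parental HCC1954 or T47D cells were seeded at 3000 cells/well in 96-well or 1500 cells/well in 384-well optical imaging plates and grown 24 h. Compounds were given for 48 h at up to 10 μM, with 0.1% DMSO and 0.3 μM staurosporine controls. Cells were fixed in 4% paraformaldehyde for 30 min at RT, then Cell Painting stained for 30 min in the dark […]. Imaging used wide-field fluorescence, and nuclei were segmented from the Hoechst channel and counted.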

In assay [2] the test system is T47D. Kind of assay: Antiproliferative activity against human T47D cells assessed reduction in cell number at 10 uM incubated for 72 hrs by Alamar blue assay. It counts as functional, cell-based. The procedure, abridged:
(§2)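 Parental cells in DMEM with 10% FBS and 2 mM L-glutamine at 37 °C, 5% CO2. Seeded in 96-well plates at a line-optimized density (HCC1954 and T47D, 3000 cells/well) and grown 24 h before treatment. Compounds were incubated 72 h, with 0.1% DMSO (v/v) controls. Alamar Blue was added at 10% v/v for 3 h. Fluorescence was read at ex 540/em 590 nm and normalized to plate DMSO wells.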
In general terms: Resazurin is reduced to fluorescent resorufin, in cell work by metabolically active cells.

The subject of assay [3] is HCC1954. As to the kind of experiment: Induction of morphological changes in human HCC1954 cells at 10 uM incubated for 48 hrs by Hoechst 33342, SYTO14, Phalloidin-594, Wheat germ agglutinin-594, Concavalin-488, MitoTracker DeepRed staining based wide field fluorescent microscopic method. The format is functional, cell-based. The essentials: as §1
Assay [4] relates to HCC1954. As to the kind of experiment: Antiproliferative activity against human HCC1954 cells assessed as reduction in cell number at 10 uM incubated for 72 hrs Alamar blue assay. It counts as functional, cell-based. The procedure, abridged: as §2
Assay [5] deals with T47D. As to the kind of experiment: Induction of morphological changes in human T47D cells assessed as number of nuclei incubated for 48 hrs by Hoechst 33342, SYTO14, Phalloidin-594, Wheat germ agglutinin-594, Concavalin-488, MitoTracker DeepRed staining based wide field fluorescent microscopic method. It counts as functional, cell-based. The procedure, abridged: as §1
Assay [6] deals with T47D. Kind of assay: Antiproliferative activity against human T47D cells assessed as cell viability incubated for 72 hrs Alamar blue assay. It counts as functional, cell-based. The procedure, abridged: as §2
The subject of assay [7] is HCC1954. Kind of assay: Induction of morphological changes in human HCC1954 cells assessed as number of nuclei incubated for 48 hrs by Hoechst 33342, SYTO14, Phalloidin-594, Wheat germ agglutinin-594, Concavalin-488, MitoTracker DeepRed staining based wide field fluorescent microscopic method. Conditions: HCC1954, 48 h. It counts as functional, cell-based. The essentials: as §1

Assay [8] deals with HCC1954. Kind of assay: Antiproliferative activity against human HCC1954 cells assessed as cell viability incubated for 72 hrs Alamar blue assay. The settings on record: HCC1954, 72 h. It counts as functional, cell-based. The procedure, abridged: as §2
Assay [9] deals with T47D. As to the kind of experiment: Antiproliferative activity against human T47D cells assessed reduction in cell number at 1 uM incubated for 72 hrs by Alamar blue assay. It counts as functional, cell-based. The procedure, abridged: as §2
Assay [10] relates to HCC1954. Kind of assay: Antiproliferative activity against human HCC1954 cells assessed as reduction in cell number at 1 uM incubated for 72 hrs Alamar blue assay. The format is functional, cell-based. The essentials: as §2
Assay [11] deals with T47D. As to the kind of experiment: Induction of cell cycle arrest in human T47D cells assessed as downregulation in CCND1 RNA incubated for 24 hrs. It counts as functional, cell-based. The procedure, abridged:
(§3)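 T47D cells were seeded in 6-well plates for 24 h, then drug-treated for 24 h. RNA was extracted with on-column DNase digestion and checked by A260/A280, and concentrations were normalized. 100 ng RNA was run on the nCounter PanCancer Pathways Panel. Data were normalized per NanoString protocol, and the advanced analysis module calculated differential ratios against DMSO.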

Assay [12] has as its system T47D. As to the kind of experiment: Induction of cell cycle arrest in human T47D cells assessed as downregulation in CCNE2 RNA incubated for 24 hrs. It counts as functional, cell-based. The procedure, abridged:
as §3

Assay [13] has as its system T47D. As to the kind of experiment: Induction of cell cycle arrest in human T47D cells assessed as downregulation in CCNA2 RNA incubated for 24 hrs. The format is functional, cell-based. The procedure, abridged: as §3
The subject of assay [14] is T47D. Kind of assay: Effect on cell cycle pathway in human T47D cells assessed as fold enrichment in cell cycle genes incubated for 24 hrs relative to control. The format is functional. The essentials: as §3
The test system of assay [15] is T47D. As to the kind of experiment: Effect on cell cycle pathway in human T47D cells assessed as fold enrichment in mitotic genes incubated for 24 hrs relative to control. The format is functional. The procedure, abridged:
as §3

The subject of assay [16] is T47D. Kind of assay: Effect on cell cycle pathway in human T47D cells assessed as fold enrichment in G1/S transition genes incubated for 24 hrs relative to control. It counts as functional. The procedure, abridged:
as §3

The test system of assay [17] is T47D. Kind of assay: Effect on cell cycle pathway in human T47D cells assessed as fold enrichment in cell cycle checkpoint genes incubated for 24 hrs relative to control. The format is functional. The procedure, abridged: as §3
In assay [18] the test system is T47D. Kind of assay: Effect on cell cycle pathway in human T47D cells assessed as fold enrichment in S Phase genes incubated for 24 hrs relative to control. It counts as functional. The procedure, abridged:
as §3

For assay [19], the system named is T47D. Kind of assay: Effect on TNFR1 pathway in human T47D cells assessed as fold enrichment in TNFR1-induced proapoptotic signaling incubated for 24 hrs relative to control. The format is functional. The essentials: as §3
Assay [20] concerns T47D. Kind of assay: Effect on TNFR1 pathway in human T47D cells assessed as fold enrichment in AP1 family of transcription factors incubated for 24 hrs relative to control. The format is functional. The essentials:
as §3

The test system of assay [21] is T47D. Kind of assay: Effect on TNFR1 pathway in human T47D cells assessed as fold enrichment in MAPK targets/nuclear events mediated by MAP kinases incubated for 24 hrs relative to control. It counts as functional. The procedure, abridged: as §3
Assay [22] has as its system T47D. As to the kind of experiment: Effect on TNFR1 pathway in human T47D cells assessed as fold enrichment in RAF-independent MAPK1/3 activation genes incubated for 24 hrs relative to control. It counts as functional. The procedure, abridged: as §3
The subject of assay [23] is T47D. As to the kind of experiment: Effect on TNFR1 pathway in human T47D cells assessed as fold enrichment in MAP kinase activation genes incubated for 24 hrs relative to control. It counts as functional. The procedure, abridged:
as §3

For the molecule `CNCCCC1c2ccccc2C=Cc2ccccc21` [PROTRIPTYLINE], the result in assay [1] and in assay [2] was Active. Also, the outcome in assay [3], in assay [4], in assay [9] and in assay [10] was inactive. The EC50 in [5] is 7.7 µM; in [6] it was > 10 µM; in assay [7], > 10 µM; in assay [8], > 10 µM.

For `CN(C)CCCN1c2ccccc2Sc2ccc(C(F)(F)F)cc21` [TRIFLUPROMAZINE], the outcome in assay [1], in assay [2], in assay [11], in assay [12] and in assay [13] was Active. Also, the result in assay [3], in assay [4], in assay [9] and in [10] was inactive. Moreover, the EC50 in assay [5] was 5.4 µM; in [6] it was 8.6 µM; in [7] it was > 10 µM; in assay [8], > 10 µM. For the same molecule, the “fold change (FC)” value in [14] is 7.33; in [15], 7.55; in assay [16] it was 11.45; in assay [17] it was 11.45; in assay [18], 10.15; in [19], 17.4. For the same molecule, the “fold change (FC)” value in [20] is 14.91; in [21] it was 1.015; in assay [22] it was 6.96; in assay [23], 6.02.
